Values after ≈ are worked out from the molar mass of the structure shown. Active and inactive are the calls of the source. The rule behind the calls is not given here.
Key:
Salmonella [1] = test: Antibacterial activity against Salmonella schottmuelleri infected in sc dosed CD1 mouse assessed as host survival administered 1 and 4 hrs after infection measured on day 4; format: functional
How it was run: (§1)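 Male albino CD-1 mice, 20 (± 1) g, infected intraperitoneally with a bacterial suspension giving uniformly lethal infection. Groups of ten mice were treated subcutaneously with antibiotic at 1 and 4 h post-infection. Survival over 4 days was recorded.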

Streptococcus pyogenes [2] = test: Antibacterial activity against Streptococcus pyogenes after 17 hrs by serial two fold dilution method; format: functional
How it was run: (§2)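 Agar dilution MIC: compound serially diluted twofold in Mueller-Hinton agar. Plate surfaces were inoculated with a suitably diluted 18-24-h broth culture and incubated 17 h at 37 °C. MIC was read as the lowest concentration giving complete or virtually complete inhibition of visible growth.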

Bacteroides fragilis = test: Antibacterial activity against Bacteroides fragilis after 17 hrs by serial two fold dilution method; format: functional, organism-based
Providencia stuartii = test: Antibacterial activity against Providencia stuartii after 17 hrs by serial two fold dilution method; format: functional; how it was run: as §2
Enterococcus faecalis = test: Antibacterial activity against Staphylococcus faecalis after 17 hrs by serial two fold dilution method; format: functional; how it was run: as §2
Salmonella [3] = test: Antibacterial activity against Salmonella schottmuelleri after 17 hrs by serial two fold dilution method; format: functional; how it was run: as §2
Staphylococcus aureus [4] = test: Antibacterial activity against Staphylococcus aureus after 17 hrs by serial two fold dilution method; format: functional; how it was run: as §2
Klebsiella pneumoniae [5] = test: Antibacterial activity against Klebsiella pneumoniae infected in sc dosed CD1 mouse assessed as host survival administered 1 and 4 hrs after infection measured on day 4; format: functional; how it was run: as §1
Streptococcus pneumoniae = test: Antibacterial activity against Streptococcus pneumoniae after 17 hrs by serial two fold dilution method; format: functional; how it was run: as §2
Klebsiella aerogenes = test: Antibacterial activity against Enterobacter aerogenes after 17 hrs by serial two fold dilution method; format: functional
Pseudomonas aeruginosa = test: Antibacterial activity against Pseudomonas aeruginosa after 17 hrs by serial two fold dilution method; format: functional; how it was run: as §2
Fusobacterium varium = test: Antibacterial activity against Fusobacterium varium after 17 hrs by serial two fold dilution method; format: functional, organism-based
Haemophilus influenzae = test: Antibacterial activity against Haemophilus influenzae after 17 hrs by serial two fold dilution method; format: functional, organism-based
Proteus mirabilis [6] = test: Antibacterial activity against Proteus mirabilis after 17 hrs by serial two fold dilution method; format: functional; how it was run: as §2
Streptococcus pyogenes [7] = test: Antibacterial activity against Streptococcus pyogenes infected in sc dosed CD1 mouse assessed as host survival administered 1 and 4 hrs after infection measured on day 4; format: functional; how it was run: as §1
Proteus mirabilis [8] = test: Antibacterial activity against Proteus mirabilis infected in sc dosed CD1 mouse assessed as host survival administered 1 and 4 hrs after infection measured on day 4; format: functional; how it was run: as §1
[9] = system: Staphylococcus epidermidis; test: Antibacterial activity against Staphylococcus epidermidis after 17 hrs by serial two fold dilution method; format: functional; how it was run: as §2
Proteus vulgaris = test: Antibacterial activity against Proteus vulgaris after 17 hrs by serial two fold dilution method; format: functional; how it was run: as §2
Escherichia coli [10] = test: Antibacterial activity against Escherichia coli infected in sc dosed CD1 mouse assessed as host survival administered 1 and 4 hrs after infection measured on day 4; format: functional; how it was run: as §1
Enterobacter cloacae = test: Antibacterial activity against Enterobacter cloacae after 17 hrs by serial two fold dilution method; format: functional
Staphylococcus aureus [11] = test: Antibacterial activity against benzylpenicillin-resistant Staphylococcus aureus after 17 hrs by serial two fold dilution method; format: functional
How it was run: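 Agar dilution MIC. Compound was serially diluted twofold in Mueller-Hinton agar. The surface was inoculated with a diluted 18-24-h broth culture […]. Plates were incubated 17 h at 37 °C. MIC was taken as the lowest concentration giving complete or virtually complete inhibition of visible growth.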

Klebsiella pneumoniae [12] = test: Antibacterial activity against Klebsiella pneumoniae after 17 hrs by serial two fold dilution method; format: functional; how it was run: as §2
Neisseria gonorrhoeae = test: Antibacterial activity against Neisseria gonorrhoeae after 17 hrs by serial two fold dilution method; format: functional, organism-based
Staphylococcus aureus [13] = test: Antibacterial activity against benzylpenicillin-resistant Staphylococcus aureus infected in sc dosed CD1 mouse assessed as host survival administered 1 and 4 hrs after infection measured on day 4; format: functional; how it was run: as §1
Escherichia coli [14] = test: Antibacterial activity against Escherichia coli after 17 hrs by serial two fold dilution method; format: functional; how it was run: as §2

Cn1nnnc1SCC1=C(C(=O)O)N2C(=O)[C@@H](NC(=O)Cn3cccc3)[C@H]2SC1
ED50 (Salmonella [1]): 2.5 mg/kg | MIC (Streptococcus pyogenes [2]): 0.1 µg/mL (≈ 0.23 µM) | Activity (Bacteroides fragilis): inactive | MIC (Providencia stuartii): 6.2 µg/mL (≈ 14.2 µM) | MIC (Enterococcus faecalis): > 100 µg/mL | MIC (Salmonella [3]): 0.4 µg/mL (≈ 0.919 µM) | MIC (Staphylococcus aureus [4]): 0.4 µg/mL (≈ 0.919 µM) | ED50 (Klebsiella pneumoniae [5]): 67 mg/kg | MIC (Streptococcus pneumoniae): 0.1 µg/mL (≈ 0.23 µM) | MIC (Klebsiella aerogenes): 25 µg/mL (≈ 57.4 µM) | MIC (Pseudomonas aeruginosa): > 100 µg/mL | Activity (Fusobacterium varium): inactive | Activity (Haemophilus influenzae): inactive | MIC (Proteus mirabilis [6]): 6.2 µg/mL (≈ 14.2 µM) | ED50 (Streptococcus pyogenes [7]): 2.3 mg/kg | ED50 (Proteus mirabilis [8]): 100 mg/kg | MIC [9]: 1.6 µg/mL (≈ 3.67 µM) | MIC (Proteus vulgaris): > 100 µg/mL | ED50 (Escherichia coli [10]): 2.5 mg/kg | MIC (Enterobacter cloacae): 6.2 µg/mL (≈ 14.2 µM) | MIC (Staphylococcus aureus [11]): 0.8 µg/mL (≈ 1.84 µM) | MIC (Klebsiella pneumoniae [12]): 1.6 µg/mL (≈ 3.67 µM) | Activity (Neisseria gonorrhoeae): inactive | ED50 (Staphylococcus aureus [13]): 72 mg/kg | MIC (Escherichia coli [14]): 0.8 µg/mL (≈ 1.84 µM)

From ChEMBL document CHEMBL3244034, “Semisynthetic cephalosporins. Synthesis and structure-activity relationships of 7-(1-pyrryl)- and 7-(1-indolyl)acetamidocephalosporin derivatives” (1978)
